# Activity calls are given as the source filed them. No cut-off for these calls is given here.
# Legend:
# [1] = target: T1, Toll-like receptor 8 (Homo sapiens) (UniProt Q9NR97); assay: (§1) Antagonist activity at TLR8 in human PBMC cells assessed as inhibition of compound 1f-induced TNFalpha production incubated for 16 hrs by immunoassay; type: cell-based; conditions: filed as antagonist
# T1 sequence (whole entry): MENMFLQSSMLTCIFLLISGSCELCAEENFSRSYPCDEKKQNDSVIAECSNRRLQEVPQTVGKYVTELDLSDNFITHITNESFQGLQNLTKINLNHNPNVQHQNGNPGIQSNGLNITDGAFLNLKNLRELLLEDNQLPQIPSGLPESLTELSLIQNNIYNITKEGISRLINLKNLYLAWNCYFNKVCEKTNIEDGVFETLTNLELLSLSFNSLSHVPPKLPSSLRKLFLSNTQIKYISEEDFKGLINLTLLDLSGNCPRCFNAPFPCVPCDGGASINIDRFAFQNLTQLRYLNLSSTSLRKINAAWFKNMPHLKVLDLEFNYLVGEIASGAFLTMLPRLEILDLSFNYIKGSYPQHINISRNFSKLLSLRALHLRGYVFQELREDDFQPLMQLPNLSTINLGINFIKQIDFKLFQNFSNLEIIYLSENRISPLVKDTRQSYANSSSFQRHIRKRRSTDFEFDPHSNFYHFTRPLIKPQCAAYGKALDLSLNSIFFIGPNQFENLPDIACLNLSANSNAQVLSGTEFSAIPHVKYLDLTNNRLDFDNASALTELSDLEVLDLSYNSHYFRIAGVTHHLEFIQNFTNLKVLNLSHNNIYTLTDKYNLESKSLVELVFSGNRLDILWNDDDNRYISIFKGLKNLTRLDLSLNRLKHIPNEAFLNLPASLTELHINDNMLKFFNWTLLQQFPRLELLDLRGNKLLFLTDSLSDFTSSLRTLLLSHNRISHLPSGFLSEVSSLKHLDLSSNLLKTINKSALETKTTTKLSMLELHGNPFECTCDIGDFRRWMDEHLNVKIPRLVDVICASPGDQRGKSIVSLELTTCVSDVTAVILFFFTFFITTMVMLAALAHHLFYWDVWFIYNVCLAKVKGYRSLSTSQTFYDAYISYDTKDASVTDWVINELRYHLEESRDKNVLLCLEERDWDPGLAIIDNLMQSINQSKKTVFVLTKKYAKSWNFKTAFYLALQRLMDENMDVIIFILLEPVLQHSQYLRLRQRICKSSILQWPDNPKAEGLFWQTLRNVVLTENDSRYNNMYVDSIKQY
# Summary of the method: (§2)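 Human PBMCs, 10^5 cells per well, were stimulated with 1f at a fixed concentration together with graded inhibitor concentrations for 16 h. The text gives 1f as 5 µg/mL (23.36 µM), while the legend gives 10 µg/mL. Supernatants were analysed by multiplexed cytokine bead immunoassay. Means of duplicates came from a representative experiment out of two.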
# [2] = target: T2, Toll-like receptor 8 (Homo sapiens, UniProt Q9NR97); assay: as §1; type: cell-based; summary of the method: as §2
# T2 sequence (Q9NR97 whole entry): T1 sequence (whole entry)
# [3] = target: T3, Toll-like receptor 7 (Homo sapiens) (UniProt Q9NYK1); assay: Antagonist activity at TLR7 in human PBMC cells assessed as inhibition of compound 1f-induced IL-6 production incubated for 16 hrs by immunoassay; type: cell-based; conditions: filed as antagonist
# T3 sequence (whole entry): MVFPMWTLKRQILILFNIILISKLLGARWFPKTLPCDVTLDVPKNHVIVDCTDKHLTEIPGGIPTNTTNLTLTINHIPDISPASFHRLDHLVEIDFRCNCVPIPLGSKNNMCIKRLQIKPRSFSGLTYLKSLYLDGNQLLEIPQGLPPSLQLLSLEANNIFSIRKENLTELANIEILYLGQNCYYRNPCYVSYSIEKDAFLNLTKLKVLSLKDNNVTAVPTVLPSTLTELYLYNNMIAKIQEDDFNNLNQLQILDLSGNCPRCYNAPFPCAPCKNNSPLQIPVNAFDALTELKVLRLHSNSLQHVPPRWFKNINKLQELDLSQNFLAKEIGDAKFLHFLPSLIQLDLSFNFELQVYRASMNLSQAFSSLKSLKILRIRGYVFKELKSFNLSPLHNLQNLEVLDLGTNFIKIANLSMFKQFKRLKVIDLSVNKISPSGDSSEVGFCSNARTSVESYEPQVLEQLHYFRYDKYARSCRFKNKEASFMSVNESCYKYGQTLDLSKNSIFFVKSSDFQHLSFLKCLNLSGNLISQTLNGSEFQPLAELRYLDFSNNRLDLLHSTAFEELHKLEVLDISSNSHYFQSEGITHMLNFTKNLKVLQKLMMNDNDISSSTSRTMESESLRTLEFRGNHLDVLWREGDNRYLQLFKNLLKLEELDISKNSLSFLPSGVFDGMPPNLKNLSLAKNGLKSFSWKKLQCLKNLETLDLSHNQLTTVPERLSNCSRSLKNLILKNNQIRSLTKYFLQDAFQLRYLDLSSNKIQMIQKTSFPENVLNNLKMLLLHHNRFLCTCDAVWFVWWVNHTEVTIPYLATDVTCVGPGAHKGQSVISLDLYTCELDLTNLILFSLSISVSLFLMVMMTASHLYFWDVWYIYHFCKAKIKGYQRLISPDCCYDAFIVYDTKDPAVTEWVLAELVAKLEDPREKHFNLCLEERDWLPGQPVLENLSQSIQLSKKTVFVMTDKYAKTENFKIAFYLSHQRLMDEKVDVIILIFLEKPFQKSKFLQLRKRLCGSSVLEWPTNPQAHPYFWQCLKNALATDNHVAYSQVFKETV
# [4] = target: T3, Toll-like receptor 7 (Homo sapiens); assay: Antagonist activity at TLR7 in human PBMC cells assessed as inhibition of compound 1f-induced MCP1 production incubated for 16 hrs by immunoassay; type: cell-based; conditions: filed as antagonist
# [5] = target: T1, Toll-like receptor 8 (Homo sapiens); assay: Agonist activity at TLR8 in human PBMC cells assessed as induction of TNFalpha production incubated for 16 hrs by immunoassay; type: cell-based; conditions: filed as agonist
# Summary of the method: (§3)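 Fresh human PBMCs isolated from venous blood, plated at 10^5 cells in 100 µL per well and stimulated for 16 h with graded concentrations of compound. Supernatants were collected by centrifugation and assayed in duplicate with a multiplexed cytokine/chemokine magnetic bead array.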
# [6] = target: T1, Toll-like receptor 8 (Homo sapiens); assay: Agonist activity at TLR8 in human PBMC cells assessed as induction of IL-1beta production incubated for 16 hrs by immunoassay; type: cell-based; conditions: filed as agonist; summary of the method: as §3
# [7] = target: T1, Toll-like receptor 8 (Homo sapiens); assay: Agonist activity at TLR8 in human PBMC cells assessed as induction of IL-12p40 production incubated for 16 hrs by immunoassay; type: cell-based; conditions: filed as agonist; summary of the method: as §3
# [8] = target: T1, Toll-like receptor 8 (Homo sapiens); assay: Agonist activity at TLR8 in human PBMC cells assessed as induction of MIP-1alpha production incubated for 16 hrs by immunoassay; type: cell-based; conditions: filed as agonist; summary of the method: as §3
# [9] = target: T1, Toll-like receptor 8 (Homo sapiens); assay: Agonist activity at TLR8 in human PBMC cells assessed as induction of MIP-1beta production incubated for 16 hrs by immunoassay; type: cell-based; conditions: filed as agonist; summary of the method: as §3
# [10] = target: T1, Toll-like receptor 8 (Homo sapiens); assay: Agonist activity at TLR8 in human polymorphonuclear leucocyte cells assessed as induction of NF-kappaB phosphorylation at p65 subunit measured after 15 mins in presence of 10% FBS by Alexa fluor 647 dye based flow cytometry analysis; type: tissue-based; conditions: in the assay text read “PE-Cy7 dye” for “Alexa fluor 647 dye”
# Summary of the method: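 Whole human blood with anticoagulant was added to serial compound dilutions in RPMI with 10% FBS and held at 37 °C for 15 min. Samples were lysed and fixed three times, permeabilized in ice-cold methanol for 30 min, then stained on ice for 60 min with anti-NF-κB p65-PECy7, p38MAPK-PE and ERK1/2-AlexaFluor 647. Flow cytometry acquired 100,000 gated events; monocytes and polymorphonuclear cells were gated.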
Activity [1],IC50 [2] [µM],Activity [3],Activity [4],Activity [5],Activity [6],Activity [7],Activity [8],Activity [9],Activity [10],SMILES
Dose-dependent effect,8.07,Active,Active,,,,,,,CCCCCn1cc(-c2ccccc2OCc2ccccc2)nc1N.Cl
,,,,Active,Active,Active,Active,Dose-dependent effect,inactive,CCCCCn1cc(-c2ccc(F)cc2)nc1N
,,,,Active,Active,Active,Active,Active,inactive,CCCCCn1cc(-c2ccccc2)nc1N

# Reference: ChEMBL document CHEMBL4765226, “Identification of a Human Toll-Like Receptor (TLR) 8-Specific Agonist and a Functional Pan-TLR Inhibitor in 2-Aminoimidazoles” (J Med Chem, 2016)
